The source of these data is ChEMBL document CHEMBL1131249, “Antimalarial cyclic peroxy ketals” (J Med Chem, 1998).

In the assay the test system is Plasmodium falciparum. Kind of assay: In vitro antimalarial activity against Plasmodium falciparum. In kind it is functional, organism-based. The essentials:
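Method follows earlier published work. Each compound tested in quadruplicate. IC50 derived from fitted concentration–response curves. Artemisinin run as a concurrent control, with n = 20 for the control.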
Take `COC1(c2ccc(S(C)(=O)=O)cc2)C=CC2(CCCCCC2)OO1` (configuration not stated): 31 nM corresponded to half-maximal inhibition (IC50).

In the case of `COc1ccc(C2(OC)C=CC3(CCC3)OO2)cc1` (configuration not stated), it took 160 nM to reach half-maximal inhibition (IC50).

`COC1(c2ccc(S(C)(=O)=O)cc2)C=CC2(CCCCC2)OO1` (configuration not stated) returned a half-inhibitory concentration (IC50) of 56 nM.

Consider `COC1(c2ccc(OC(F)(F)F)cc2)C=CC2(CCCCCC2)OO1` (configuration not stated), for which the IC50 was determined as 61 nM.

Consider `COC1(c2ccccc2)C=CC2(CCCCCC2)OO1` (configuration not stated), for which the IC50 is 220 nM.

In turn, `COC1(c2ccc(F)cc2)C=CC2(CCCCCC2)OO1` (configuration not stated) had an IC50 of 85 nM.

Molecule `CCc1ccc(C2(OC)C=CC3(CCCCCC3)OO2)cc1` (configuration not stated) yielded an IC50 of 180 nM.

With `COC1(c2ccccc2)C=CC2(CCCC2)OO1` (configuration not stated), half-maximal inhibition (IC50) was put at 190 nM.

With `COC1(c2ccc([N+](=O)[O-])cc2)C=CC2(CCCCC2)OO1` (configuration not stated), the IC50 worked out at 46 nM.

Take `COc1ccc(C2(OC)C=CC3(CCCCCC3)OO2)cc1` (configuration not stated): the IC50 turned out to be 210 nM.

In turn, `COC1(c2ccc(SC)cc2)C=CC2(CCCCC2)OO1` (configuration not stated) gave an IC50 of 160 nM.

For `COC1(c2ccccc2)C=CC2(CCCCC2)OO1` (configuration not stated), the IC50 came out at 280 nM.

In the case of `CC(C)OC1(c2ccc(Cl)cc2)C=CC2(CCCCCC2)OO1` (configuration not stated), the IC50 worked out at 1100 nM.

`COC1(c2ccc(Cl)cc2)C=CC2(CCCCC2)OO1` (configuration not stated) gave an IC50 of 100 nM.

Take `CC1(C)C=CC(O)(c2ccccc2)OO1` (configuration not stated): the IC50 was above 2500 nM.

In turn, `COC1(c2ccc(Cl)cc2)C=CC2(CCCCCC2)OO1` (configuration not stated) displayed an IC50 of 58 nM.

`COC1(c2ccc(SC)cc2)C=CC2(CCCCCC2)OO1` (configuration not stated) had an IC50 of 78 nM.

`COC1(c2ccc(F)cc2)C=CC2(CCCCC2)OO1` (configuration not stated) showed an IC50 of 200 nM.

Regarding `COc1ccc(C2(OC)C=CC3(CCCCC3)OO2)cc1` (configuration not stated), the IC50 came to 180 nM.

Turning to `COc1cc(C2(OC)C=CC3(CCCCCC3)OO2)cc(OC)c1OC` (configuration not stated), the IC50 stood at 120 nM.

Turning to `COC1(c2ccccc2)C=CC(C)(C)OO1` (configuration not stated), inhibition was half-maximal at 1100 nM (IC50).

For `C[C@@H]1CC[C@H]2[C@@H](C)C(=O)O[C@@H]3O[C@@]4(C)CC[C@@H]1[C@]32OO4` [ARTEMISININ], the IC50 stood at 8.4 nM.
